# Screens as filed in PubChem BioAssay.
# Compounds with a hit are over-represented: about 9.6% of the library has one in this group of screens.
# Lmaj promast: Leishmania major promastigote growth inhibition, primary screen; Leishmania major promastigotes, resazurin fluorescence viability; AID 1063, 2008; inhibition, % at 10 µM; 200,000 tested, 9% active; in the data active = inhibition above about 50%;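 also: promastigotes grown with compound for 44 hours at 28 °C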
# PMI act satM6P: human PMI activators, high substrate, primary screen, biochemical, fluorescence intensity, near-saturating mannose 6-phosphate. coupled PMI enzyme assay, resazurin fluorescence, 20 min; active compounds read high; 1 = untreated enzyme, 0 = substrate-free blank. activation factor at 20 µM. 190,000 tested, 0.34% active. AID 1216, 2008;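 active = activation factor of 2 or more at 20 µM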
# Target sequence (P34949 whole entry, looked up): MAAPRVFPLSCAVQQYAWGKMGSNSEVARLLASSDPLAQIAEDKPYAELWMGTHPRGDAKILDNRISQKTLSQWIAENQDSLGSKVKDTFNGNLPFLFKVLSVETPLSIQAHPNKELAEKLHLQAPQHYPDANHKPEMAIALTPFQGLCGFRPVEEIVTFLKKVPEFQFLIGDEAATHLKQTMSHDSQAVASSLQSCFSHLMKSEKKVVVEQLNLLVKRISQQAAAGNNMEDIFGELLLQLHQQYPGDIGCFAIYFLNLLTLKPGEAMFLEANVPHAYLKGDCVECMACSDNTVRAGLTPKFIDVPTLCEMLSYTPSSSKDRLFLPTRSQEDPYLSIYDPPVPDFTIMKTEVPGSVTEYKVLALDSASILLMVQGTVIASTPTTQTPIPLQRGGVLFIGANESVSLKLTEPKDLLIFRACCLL
#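 Test system: human phosphomannose isomerase with PGI, G6PDH, diaphorase coupling enzymes; Amount: PMI at 15 ng/mL final; Reagent: Mannose-6-phosphate 1.0 mM (near-saturating) plus 0.22 mM NADP+; Timing: 20 min, room temperature; Technique: resorufin fluorescence at Ex 544/Em 590 nm; Dosing: 20 µM single dose.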
# PMI act: activators of human PMI, primary screen, biochemical, fluorescence intensity, near-Km mannose 6-phosphate; activation factor at 20 µM; Mannose-6-phosphate isomerase (Homo sapiens), P34949; 190,000 tested, 0.005% active; purified human PMI, coupled resazurin fluorescence, 20 min; active compounds read high; 1 = vehicle control, 0 substrate-free wells; AID 1214, 2008;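 active = activation factor of 2 or more at 20 µM, relative to plate controls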
# PTEN del growth: growth suppression of PTEN-null HCT116, primary screen, cell-based, CellTiter-Glo; HCT116 PTEN-null viability, 60 h; active compounds read low; AID 827, 2007; 140,000 tested, 1.2% active; viability, % at 10 µM;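 active = viability at or below a set limit, 4 SD under the median of all tested compounds, cut at about 3.7% in these data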;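 also: PTEN knockout HCT116 line with beta catenin targeted HCT116 as companion control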
# bCat KO growth: primary screen for growth suppressors in beta-catenin knockout HCT116 cells (colon tumor, human) | HCT116 beta-catenin knockout viability, CellTiter-Glo, 60 h; active compounds read low | viability, % at 10 µM | 140,000 tested, 1.5% active;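 active = viability at or under a set limit, the compound median less 4 SD, cut at about 6% in these data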;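 also: 0% = Hyamine 1622 control at 20 µM and 100% = untreated cell control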
# Numbers without * were called inactive; . = no result given.
SMILES,Lmaj promast,PMI act satM6P,PMI act,PTEN del growth,bCat KO growth
CCC(CC)N1CCN(C(=O)Cc2ccccc2)CC1,17.9,1,1,92.3,96.0
O=c1[nH]c(=O)n(CCC2=CCCCC2)c(O)c1C=NC1CCN(Cc2ccccc2)CC1,83.0*,0.8,0.9,29.0,38.5
CC1CN(C)C(C)(C)CC1(O)c1ccccc1 (stereo unspecified),57.1*,0.9,0.9,100.0,114.1
Cc1ccnc(-n2c(C)nc3ccccc3c2=O)c1,-4.9,1,0.9,94.2,88.3
CSc1ccccc1C(=O)C1CCCN(Cc2cccc(C)n2)C1 (stereo unspecified),22.9,1,0.9,.,.
CCOP(=O)(OCC)C(O)c1ccc(OC)c(OC)c1 (stereo unspecified),-3.2,1,1,97.2,92.4
CCOC(=O)c1[nH]c(C)c(C(=O)N2CCC3(CC2)OCCO3)c1C,-1.2,1,1,101.6,90.7
CCOC(=O)c1c(C)c(P(=S)(N2CCOCC2)N2CCOCC2)n(C)c1C,3.8,1,0.8,86.5,88.3
COc1ccc(OCC(=O)N2CCN(Cc3c[nH]c4ccccc34)CC2)cc1,-0.6,0.9,1,81.4,84.3
Cc1ccc2c(c1)CC1(CN2C)C(=O)NC(=O)N(c2ccccc2C)C1=O (stereo unspecified),-3.5,1.9,1.6,95.7,101.3
C=CCn1c(O)c(C(=O)CCCCCC)c(=O)[nH]c1=O,0.0,0.9,1,39.1,40.4
Cc1ccsc1C(=O)C1CCCN(Cc2cccn2-c2ccccn2)C1 (stereo unspecified),60.8*,1.1,1,.,.
O=C(CCl)NCC1CCCO1 (stereo unspecified),-15.0,1,1.1,.,.
CC(NCc1ccc(Cl)cc1Cl)C(O)c1ccccc1 (stereo unspecified),64.4*,1,1.1,79.0,78.7
c1ccc2c(CN3CCCCCC3)c[nH]c2c1,56.6*,.,.,.,.
CCOC(=O)C1=CC(=C2C(=O)N(CC)C(=S)N(CC)C2=O)c2ccccc2O1,-5.1,0.6,0.7,.,.
Cc1cccc(OCC(=O)N2CCN(Cc3ccncc3)CC2)c1,-0.5,1.1,1,94.0,100.1
CSc1ccccc1C(=O)C1CCCN(Cc2ccccn2)C1 (stereo unspecified),1.2,1.1,1,.,.
O=C1CN(C(=O)CN2CCCCC2)C(c2ccccc2)c2cc(Br)ccc2N1 (stereo unspecified),98.3*,0.9,0.9,83.5,80.4
COc1cccc(NC(=O)N2CCC3(CC2)OCCO3)c1,3.6,1,0.9,99.1,98.8
O=C(COc1ccc(S(=O)(=O)N2CCCCC2)cc1)N1CCN(Cc2ccccc2)CC1,16.3,1,1,81.5,80.4
Cc1cccc(OCC(=O)N2CCN(Cc3ccc4c(c3)OCO4)CC2)c1,83.0*,0.9,0.9,.,.
COc1ccc(C(=O)C2CCCN(Cc3ccsc3)C2)cc1OC (stereo unspecified),95.8*,1,1,.,.
Cc1cc(OCCCC(=O)NCc2cccs2)ccc1Cl,55.9*,1,1,81.7,81.8
Cc1cccc(CN2CCCC(C(=O)c3ccc(C(F)(F)F)cc3)C2)n1 (stereo unspecified),79.4*,1.1,1,.,.
SMILES,Lmaj promast,PMI act satM6P,PMI act,PTEN del growth,bCat KO growth
Cc1cc(C=C2C(=O)N(C)C(=S)N(C)C2=O)c(C)n1-c1cccnc1,35.8,0.3,0.4,59.8,57.6
O=C(COc1ccccc1)N1CCN(C2CCCC2)CC1,84.9*,1,0.9,91.0,84.7
COc1ccc(C(O)c2ccccc2OP(=O)(N(C)C)N(C)C)cc1 (stereo unspecified),66.3*,1,1.1,94.9,87.0
Cc1cc(S(=O)(=O)NCc2ccccc2)ccc1OCC(=O)N1CCN(C)CC1,28.1,1,0.9,112.2,99.9
c1ccc(CCN2CCC(N3CCN(c4ccccc4)CC3)CC2)cc1,94.5*,1,1,87.0,86.8
CCc1ccccc1N1C(=O)NC(=O)/C(=C\c2cc(C)n(C)c2C)C1=O,54.0*,1,1,104.8,105.8
c1ccc(C2=NP(N3CCOCC3)(N3CCOCC3)=NC(N3CCOCC3)=N2)cc1,-1.5,0.9,1,93.4,88.0
CCC(C)OC(=O)c1c(N)n(Cc2cccs2)c2nc3ccccc3nc12 (stereo unspecified),90.8*,0.9,0.8,56.5,59.1
O=C(c1cc(F)ccc1F)C1CCCN(Cc2ccc3nonc3c2)C1 (stereo unspecified),86.5*,1,1,.,.
O=C1N(CN2CCOCC2)c2ccccc2C1(O)c1c[nH]c2ccccc12 (stereo unspecified),-3.4,0.9,0.9,89.5,95.0
COc1ccc(OCC(=O)N2CCN(C3CCC(c4ccccc4)CC3)CC2)cc1 (stereo unspecified),59.9*,1,1.1,77.7,75.1
Cc1cccc(CNCCc2ccccc2)n1,68.7*,1.2,1.3,91.1,90.5
COP(=S)(OC)SCN1C(=O)c2ccccc2C1=O,14.8,1,1,96.0,83.1
Cn1c(O)c(C=Nc2ccccc2Sc2ccccc2)c(=O)n(C)c1=O,-2.3,1,1,98.2,93.7
c1ccc(C2OCCN3CCCCC23)cc1 (stereo unspecified),2.1,1.1,1.1,88.7,87.8
CSCCC(N=Cc1c(O)n(-c2ccc(Br)cc2)c(=O)[nH]c1=O)C(=O)OC(C)(C)C (stereo unspecified),-2.1,1,0.9,105.8,104.5
Cc1ccc(C2(O)CC(C)N(C)CC2C)cc1 (stereo unspecified),87.7*,1,1,104.4,96.8
CCc1ccc(CN2CCN(Cc3ccc(SC)cc3)CC2)cc1,89.3*,1.2,1.1,.,.
CN(CCOc1ccc(C=C2C(=O)NC(=O)NC2=O)cc1)c1ccccn1,1.2,1.1,1.1,.,.
CN(C)c1ccc(C=C2C(=O)NC(=O)NC2=O)cc1[N+](=O)[O-],-8.2,1.2,1.1,.,.
CCC(=NCc1ccc2c(c1)OCO2)c1c(O)n(C2CCCCC2)c(=O)[nH]c1=O,16.8,0.7,0.7,61.9,54.4
CC#CP(=O)(OC)C(O)(CF)c1ccccc1 (stereo unspecified),-1.2,1.2,1.2,92.3,94.0
O=C(c1ccc(C(F)(F)F)cc1)C1CCCN(C2CCSCC2)C1 (stereo unspecified),91.9*,0.9,0.8,.,.
Cc1nnc2n1-c1ccc(Cl)cc1C(c1ccccc1)=NC2,.,0.9,0.9,.,.
COc1cccc(C(=O)C2CCCN(Cc3ccc4nonc4c3)C2)c1 (stereo unspecified),88.7*,.,.,.,.
